Data reported in ChEMBL document CHEMBL1125252, “Synthesis and anti-HIV-1 activity of 4,5,6,7-tetrahydro-5-methylimidazo[4,5,1-jk][1,4]benzodiazepin- 2(1H)-one (TIBO) derivatives” (J Med Chem, 1991).

Experiments:
MT4 [1] = assay: Effective concentration required to achieve 50% protection of MT-4 cells against the cytopathic effect of HIV-1; I = Inactive; format: functional, cell-based, Homo sapiens
Procedure, shortened: (§1)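 MT-4 cells were infected with HIV-1 or mock-infected, then incubated with a range of test-compound concentrations. IC50 is the concentration giving 50% protection against HIV-1-induced cytopathic effect. CC50 is the concentration reducing viability of mock-infected cells by 50%. SI is CC50/IC50. Most determinations were run in duplicate and averaged.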

MT4 [2] = assay: (§2) Cytotoxic concentration required to reduce the viability of mock-infected MT-4 cells by 50%.; format: functional; conditions: Homo sapiens; procedure, shortened: as §1
[3] = tested on: Human immunodeficiency virus 1; assay: Effective concentration required to achieve 50% protection of MT-4 cells against the cytopathic effect of HIV-1.; format: functional, organism-based; conditions: Human immunodeficiency virus 1, MT4; procedure, shortened: as §1
MT4 [4] = assay: Selectivity index measured as the ratio of CC50/IC50 values.; format: functional; procedure, shortened: as §1
MT4 [5] = assay: as §2; format: functional, cell-based; conditions: Homo sapiens; procedure, shortened: as §1

| SMILES | IC50 (MT4 [1]) | CC50 (MT4 [2]) [µM] | IC50 [3] [µM] | Selectivity index (MT4 [4]) | CC50 (MT4 [5]) [µM] |
| --- | --- | --- | --- | --- | --- |
| C[C@H]1Cn2c(O)nc3cccc(c32)CN1 | Not Active | 901 | – | – | – |
| C=C(C)CN1Cc2cccc3[nH]c(=O)n(c23)C[C@@H]1C | – | 222 | 19 | 11 | – |
| CCN1Cc2cccc3nc(O)n(c23)CC1C (configuration not stated) | Not Active | 592 | – | – | – |
| CC1Cn2c(O)nc3cccc(c32)CN1Cc1ccc[nH]1 (configuration not stated) | Not Active | 92 | – | – | – |
| CCCCN1Cc2cccc3nc(O)n(c23)CC1C (configuration not stated) | – | 501 | 100 | 5 | – |
| CC(C)CN1Cc2cccc3nc(O)n(c23)CC1C (configuration not stated) | Not Active | 82 | – | – | – |
| C=C(CN1Cc2cccc3nc(O)n(c23)CC1C)C(C)C (configuration not stated) | Not Active | 18 | – | – | – |
| CC(C)=C(C)CN1Cc2cccc3nc(O)n(c23)CC1C (configuration not stated) | Not Active | > 876 | – | – | – |
| CC1Cn2c(O)nc3cccc(c32)CN1C/C=C\c1ccccc1 (configuration not stated) | – | 388 | 122 | 3 | – |
| C/C=C/C=C/CN1Cc2cccc3nc(O)n(c23)CC1C (configuration not stated) | Not Active | 378 | – | – | – |
| COC(=O)CN1Cc2cccc3nc(O)n(c23)CC1C (configuration not stated) | – | 925 | 855 | – | – |
| C#CCN1Cc2cccc3nc(O)n(c23)CC1C (configuration not stated) | – | 990 | 580 | – | – |
| CC(C)=CCN1Cc2cccc3nc(O)n(c23)C[C@H]1C | – | 450 | 22 | 20 | – |
| C=C(CC)CN1Cc2cccc3nc(O)n(c23)CC1C (configuration not stated) | – | 66 | 37 | 2 | – |
| CC1Cn2c(O)nc3cccc(c32)CN1C/C=C/c1ccccc1 (configuration not stated) | Not Active | > 783 | – | – | – |
| CC(=O)CN1Cc2cccc3nc(O)n(c23)CC1C (configuration not stated) | Not Active | 760 | – | – | – |
| C=CC(=C)CN1Cc2cccc3nc(O)n(c23)CC1C (configuration not stated) | – | 290 | 71 | 4 | – |
| C=C(CN1Cc2cccc3nc(O)n(c23)CC1C)c1ccccc1 (configuration not stated) | Not Active | 3 | – | – | – |
| C/C=C(/C)CN1Cc2cccc3nc(O)n(c23)CC1C (configuration not stated) | – | 106 | 29 | 4 | – |
| C=CCCN1Cc2cccc3nc(O)n(c23)CC1C (configuration not stated) | – | 552 | 50 | 11 | – |
| CC1Cn2c(O)nc3cccc(c32)CN1CC#N (configuration not stated) | Not Active | 508 | – | – | – |
| C/C=C/CN1Cc2cccc3nc(O)n(c23)CC1C (configuration not stated) | – | 443 | 58 | 8 | – |
| C=CCN1Cc2cccc3[nH]c(=O)n(c23)C[C@H]1C | Not Active | – | – | – | 592 |
| C#CC(C)=CCN1Cc2cccc3nc(O)n(c23)CC1C (configuration not stated) | Not Active | 707 | – | – | – |
| C[C@@H]1Cn2c(O)nc3cccc(c32)CN1 | Not Active | 901 | – | – | – |

| SMILES | IC50 (MT4 [1]) | CC50 (MT4 [2]) [µM] | IC50 [3] [µM] | Selectivity index (MT4 [4]) | CC50 (MT4 [5]) [µM] |
| --- | --- | --- | --- | --- | --- |
| CC(C)=CCN1Cc2cccc3nc(O)n(c23)C[C@@H]1C | – | 427 | 4 | 105 | – |
| CC1Cn2c(O)nc3cccc(c32)CN1CC1CC1 (configuration not stated) | – | 588 | 44 | 13 | – |
| C=CCN1Cc2cccc3[nH]c(=O)n(c23)CC1C (configuration not stated) | – | 670 | 70 | 10 | – |
| C=C(Cc1ccccc1)CN1Cc2cccc3nc(O)n(c23)CC1C (configuration not stated) | Not Active | 572 | – | – | – |
| C/C=C\CN1Cc2cccc3nc(O)n(c23)CC1C (configuration not stated) | – | 560 | 35 | 16 | – |
| C=C(CN1Cc2cccc3nc(O)n(c23)CC1C)C(=O)OCC (configuration not stated) | Not Active | 3 | – | – | – |
| CC(C)N1Cc2cccc3nc(O)n(c23)CC1C (configuration not stated) | Not Active | 65 | – | – | – |
| C#C/C=C/CN1Cc2cccc3nc(O)n(c23)CC1C (configuration not stated) | Not Active | 370 | – | – | – |
| C#C/C(C)=C/CN1Cc2cccc3nc(O)n(c23)CC1C (configuration not stated) | Not Active | 18 | – | – | – |
| CC1Cn2c(O)nc3cccc(c32)CN1CCO (configuration not stated) | Not Active | 776 | – | – | – |
| CC1Cn2c(O)nc3cccc(c32)CN1CC1=CCCCC1 (configuration not stated) | Not Active | 212 | – | – | – |
| CC1Cn2c(O)nc3cccc(c32)CN1Cc1ncc[nH]1 (configuration not stated) | Not Active | 685 | – | – | – |
| CC(C)=CCC/C(C)=C\CN1Cc2cccc3nc(O)n(c23)CC1C (configuration not stated) | Not Active | 44 | – | – | – |
| C=C(Br)CN1Cc2cccc3nc(O)n(c23)CC1C (configuration not stated) | – | 416 | 62 | 7 | – |
| C=CCN1Cc2cccc3[nH]c(=O)n(c23)C[C@@H]1C | – | 670 | 66 | 10 | – |
| CC(=O)N1Cc2cccc3nc(O)n(c23)CC1C (configuration not stated) | Not Active | 175 | – | – | – |
| CC1Cn2c(O)nc3cccc(c32)CN1Cc1ccco1 (configuration not stated) | – | 529 | 106 | 5 | – |
| CC(C)OCCN1Cc2cccc3nc(O)n(c23)CC1C (configuration not stated) | Not Active | 504 | – | – | – |
| COC(=O)/C=C/CN1Cc2cccc3nc(O)n(c23)CC1C (configuration not stated) | Not Active | 252 | – | – | – |
| C=C(C)CN1Cc2cccc3[nH]c(=O)n(c23)CC1C (configuration not stated) | – | 665 | 47 | 15 | – |
| CCCN1Cc2cccc3[nH]c(=O)n(c23)CC1C (configuration not stated) | – | 722 | 90 | 8 | – |
| CC(C)=CCN1Cc2cccc3nc(O)n(c23)CC1C (configuration not stated) | – | 416 | 12.5 | 33 | – |
| C(=NC1CCCCC1)=NC1CCCCC1 [DICYCLOHEXYLCARBODIIMIDE] | – | 232 | 0.137 | 1693 | – |
| O=c1[nH]cnc2c1ncn2[C@H]1CC[C@@H](CO)O1 [DIDANOSINE] | – | 1050 | 5.5 | 191 | – |
| Cc1cn([C@H]2C[C@H](N=[N+]=[N-])[C@@H](CO)O2)c(=O)[nH]c1=O [ZIDOVUDINE] | – | 9.3 | 0.0015 | 6200 | – |
